ChEMBL document CHEMBL1129264, “Mercaptoacyl dipeptides as orally active dual inhibitors of angiotensin-converting enzyme and neutral endopeptidase” (1996)
Blank lines part the entries; values can stand above or below the molecule they belong to.

Assays:
Format in all cases: organism-based
[1] = target: T1, Angiotensin-converting enzyme (Rattus norvegicus) (UniProt P47820); assay: Compound was tested for plasma inhibition of Angiotensin I converting enzyme activity in the conscious rat. Expressed as Inhibition of AI pressor response at 4 hr at a dose of 10 mg/kg po; set-up: dose 10 mg/kg
T1 sequence (whole entry): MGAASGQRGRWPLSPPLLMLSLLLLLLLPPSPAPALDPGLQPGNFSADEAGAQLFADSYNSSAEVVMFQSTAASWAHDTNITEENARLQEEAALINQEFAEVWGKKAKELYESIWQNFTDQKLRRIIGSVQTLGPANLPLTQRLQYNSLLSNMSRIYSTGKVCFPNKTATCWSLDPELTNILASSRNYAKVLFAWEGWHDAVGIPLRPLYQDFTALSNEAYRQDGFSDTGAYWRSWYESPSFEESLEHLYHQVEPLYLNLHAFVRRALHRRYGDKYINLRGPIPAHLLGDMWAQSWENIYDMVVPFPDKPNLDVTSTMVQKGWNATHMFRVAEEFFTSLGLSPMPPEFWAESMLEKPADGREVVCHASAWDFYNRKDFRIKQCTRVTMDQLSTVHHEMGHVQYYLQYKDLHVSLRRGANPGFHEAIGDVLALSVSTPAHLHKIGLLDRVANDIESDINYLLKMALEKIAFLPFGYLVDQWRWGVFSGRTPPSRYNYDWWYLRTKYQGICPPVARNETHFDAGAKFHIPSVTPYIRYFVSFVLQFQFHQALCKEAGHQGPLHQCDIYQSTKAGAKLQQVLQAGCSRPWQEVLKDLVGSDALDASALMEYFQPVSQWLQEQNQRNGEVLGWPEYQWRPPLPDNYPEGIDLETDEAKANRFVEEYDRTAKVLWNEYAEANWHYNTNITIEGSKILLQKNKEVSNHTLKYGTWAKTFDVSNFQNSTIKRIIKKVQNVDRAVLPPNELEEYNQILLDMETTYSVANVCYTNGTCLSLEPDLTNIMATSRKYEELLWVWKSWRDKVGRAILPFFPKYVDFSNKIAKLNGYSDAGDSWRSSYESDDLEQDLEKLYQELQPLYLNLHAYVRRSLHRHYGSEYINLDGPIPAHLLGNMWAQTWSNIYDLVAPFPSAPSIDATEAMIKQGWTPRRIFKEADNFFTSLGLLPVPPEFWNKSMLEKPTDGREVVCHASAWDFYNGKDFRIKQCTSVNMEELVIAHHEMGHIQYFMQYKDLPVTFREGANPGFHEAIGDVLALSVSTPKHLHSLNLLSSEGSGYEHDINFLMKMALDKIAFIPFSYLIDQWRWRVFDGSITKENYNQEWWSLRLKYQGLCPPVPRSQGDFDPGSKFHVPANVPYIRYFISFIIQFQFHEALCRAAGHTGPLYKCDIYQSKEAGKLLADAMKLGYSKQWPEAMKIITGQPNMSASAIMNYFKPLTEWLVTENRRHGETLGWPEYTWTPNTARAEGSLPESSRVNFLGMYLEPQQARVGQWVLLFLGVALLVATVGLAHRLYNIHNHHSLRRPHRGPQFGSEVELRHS
Outline: (§1)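 Male conscious normotensive Sprague-Dawley rats (275-390 g), given femoral arterial and venous catheters under methohexital sodium (75 mg/kg ip) anesthesia. Next day, pressor responses to three angiotensin-I challenges (300 ng/kg iv) recorded by direct arterial pressure. Compound then dosed orally, and AI challenge repeated at set times. Each post-dose response compared with the mean of the three baseline responses, giving % inhibition.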

[2] = target: T1, Angiotensin-converting enzyme (Rattus norvegicus); assay: Compound was tested for plasma inhibition of Angiotensin I converting enzyme activity in the conscious rat. Expressed as Inhibition of AI pressor response at 1 hr at a dose of 10 mg/kg po; set-up: dose 10 mg/kg; outline: as §1
[3] = target: T1, Angiotensin-converting enzyme (Rattus norvegicus); assay: Compound was tested for plasma inhibition of Angiotensin I converting enzyme activity in the conscious rat. Expressed as Inhibition of AI pressor response at 6 hr at a dose of 10 mg/kg po; set-up: dose 10 mg/kg
Outline: (§2)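 Male conscious normotensive Sprague-Dawley rats (275-390 g), prepared under methohexital sodium (75 mg/kg ip) with femoral arterial and venous catheters. The next day, pressor responses to three angiotensin-I challenges (300 ng/kg iv) were recorded. Compound was then given orally and angiotensin-I challenges were repeated at set times. Percent inhibition is relative to the mean of the three baseline responses.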

[4] = target: T1, Angiotensin-converting enzyme (Rattus norvegicus); assay: Compound was tested for plasma inhibition of Angiotensin I converting enzyme activity in the conscious rat. Expressed as Inhibition of AI pressor response at 2 hr at a dose of 10 mg/kg po; set-up: dose 10 mg/kg; outline: as §1
[5] = target: T1, Angiotensin-converting enzyme (Rattus norvegicus); assay: Compound was tested for plasma inhibition of Angiotensin I converting enzyme activity in the conscious rat. Expressed as Inhibition of AI pressor response at 4 hr at a dose of 11.7 mg/kg po; set-up: dose 11.7 mg/kg; outline: as §1
[6] = target: T1, Angiotensin-converting enzyme (Rattus norvegicus); assay: Compound was tested for plasma inhibition of Angiotensin I converting enzyme activity in the conscious rat. Expressed as Inhibition of AI pressor response at 2 hr at a dose of 11.7 mg/kg po; set-up: dose 11.7 mg/kg; outline: as §1
[7] = target: T1, Angiotensin-converting enzyme (Rattus norvegicus); assay: Compound was tested for plasma inhibition of Angiotensin I converting enzyme activity in the conscious rat. Expressed as Inhibition of AI pressor response at 1 hr at a dose of 11.7 mg/kg po; set-up: dose 11.7 mg/kg; outline: as §1
[8] = target: T1, Angiotensin-converting enzyme (Rattus norvegicus); assay: Compound was tested for plasma inhibition of Angiotensin I converting enzyme activity in the conscious rat. Expressed as Inhibition of AI pressor response at 6 hr at a dose of 11.7 mg/kg po; set-up: dose 11.7 mg/kg; outline: as §2
[9] = target: T1, Angiotensin-converting enzyme (Rattus norvegicus); assay: Compound was tested for plasma inhibition of Angiotensin I converting enzyme activity in the conscious rat. Expressed as Inhibition of AI pressor response at 2 hr at a dose of 13.1 mg/kg po; set-up: dose 13.1 mg/kg; outline: as §1
[10] = target: T1, Angiotensin-converting enzyme (Rattus norvegicus); assay: Compound was tested for plasma inhibition of Angiotensin I converting enzyme activity in the conscious rat. Expressed as Inhibition of AI pressor response at 1 hr at a dose of 13.1 mg/kg po; set-up: dose 13.1 mg/kg; outline: as §1
[11] = target: T1, Angiotensin-converting enzyme (Rattus norvegicus); assay: Compound was tested for plasma inhibition of Angiotensin I converting enzyme activity in the conscious rat. Expressed as Inhibition of AI pressor response at 4 hr at a dose of 13.1 mg/kg po; set-up: dose 13.1 mg/kg; outline: as §2
[12] = target: T1, Angiotensin-converting enzyme (Rattus norvegicus); assay: Compound was tested for plasma inhibition of Angiotensin I converting enzyme activity in the conscious rat. Expressed as Inhibition of AI pressor response at 6 hr at a dose of 13.1 mg/kg po; set-up: dose 13.1 mg/kg; outline: as §2
[13] = target: T1, Angiotensin-converting enzyme (Rattus norvegicus); assay: Compound was tested for plasma inhibition of Angiotensin I converting enzyme activity in the conscious rat. Expressed as Inhibition of AI pressor response at 1 hr at a dose of 12.8 mg/kg po; set-up: dose 12.8 mg/kg; outline: as §1
[14] = target: T1, Angiotensin-converting enzyme (Rattus norvegicus); assay: Compound was tested for plasma inhibition of Angiotensin I converting enzyme activity in the conscious rat. Expressed as Inhibition of AI pressor response at 2 hr at a dose of 12.8 mg/kg po; set-up: dose 12.8 mg/kg; outline: as §1
[15] = target: T1, Angiotensin-converting enzyme (Rattus norvegicus); assay: Compound was tested for plasma inhibition of Angiotensin I converting enzyme activity in the conscious rat. Expressed as Inhibition of AI pressor response at 6 hr at a dose of 12.8 mg/kg po; set-up: dose 12.8 mg/kg; outline: as §2
[16] = target: T1, Angiotensin-converting enzyme (Rattus norvegicus); assay: Compound was tested for plasma inhibition of Angiotensin I converting enzyme activity in the conscious rat. Expressed as Inhibition of AI pressor response at 4 hr at a dose of 12.8 mg/kg po; set-up: dose 12.8 mg/kg; outline: as §1

inhibition [1]: 83%
inhibition [2]: 86%
inhibition [3]: 47%
inhibition [4]: 81%
SMILES: CCOC(=O)[C@H](Cc1ccc(O)cc1)NC(=O)C1(NC(=O)[C@H](SC(C)=O)C(C)C)CCCC1

inhibition [5]: 76%
inhibition [6]: 91%
inhibition [7]: 81%
inhibition [8]: 52%
SMILES: CCOC(=O)[C@H](Cc1ccc(OC)cc1)NC(=O)C1(NC(=O)[C@H](SC(=O)COC)C(C)C)CCCC1

inhibition [9]: 35%
inhibition [10]: 50%
inhibition [11]: 23%
inhibition [12]: 4%
SMILES: CCOC(=O)[C@H](Cc1ccc(OC(=O)CC)cc1)NC(=O)C1(NC(=O)[C@H](SC(C)=O)C(C)C)CCCC1

inhibition [9]: 78%
inhibition [10]: 64%
inhibition [11]: 61%
inhibition [12]: 16%
SMILES: CCCCCCOC(=O)[C@H](Cc1ccc(O)cc1)NC(=O)C1(NC(=O)[C@H](SC(C)=O)C(C)C)CCCC1

inhibition [1]: 25%
inhibition [2]: 76%
inhibition [3]: 14%
inhibition [4]: 72%
SMILES: COC(=O)[C@H](Cc1ccc(O)cc1)NC(=O)C1(NC(=O)[C@H](SC(C)=O)C(C)C)CCCC1

inhibition [13]: 75%
inhibition [1]: 65%
inhibition [14]: 70%
inhibition [15]: 58%
SMILES: CCCCOC(=O)[C@H](Cc1ccc(OC)cc1)NC(=O)C1(NC(=O)[C@H](SC(C)=O)C(C)C)CCCC1

inhibition [13]: 64%
inhibition [14]: 52%
inhibition [15]: 16%
inhibition [16]: 31%
SMILES: CCOC(=O)[C@H](Cc1ccc(OC(C)=O)cc1)NC(=O)C1(NC(=O)[C@H](SC(C)=O)C(C)C)CCCC1

inhibition [13]: 8%
inhibition [14]: 17%
inhibition [15]: 19%
inhibition [16]: 14%
SMILES: CCOC(=O)[C@H](Cc1ccc(O)cc1)NC(=O)C1(NC(=O)[C@H](SC(=O)C(C)(C)C)C(C)C)CCCC1
